According to ChEMBL document CHEMBL3745596, “Chlorophenoxy aminoalkyl derivatives as histamine H(3)R ligands and antiseizure agents” (Bioorg Med Chem, 2016):
Calls of active or inactive are those of the source.

Columns and labels:
Mus musculus [1] = assay: Anticonvulsant activity in CF1 albino mouse assessed as protection against subcutaneous pentetrazole-induced seizure at 30 mg/kg, ip after 4 hrs; format: functional, organism-based
Procedure, shortened: (§1)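 Male CF-1 mice, ip in 0.5% methylcellulose; pentetrazole at CD97 (85 mg/kg) injected subcutaneously in a loose fold of neck skin. Observed 30 min; absence of even a threshold seizure (single clonic spasm lasting at least 5 s) counted as protection. Scored protected/tested, or ED50.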

Mus musculus [2] = assay: Neurotoxicity in CF1 albino mouse at 300 mg/kg, ip after 4 hrs by rotarod test; format: toxicity, organism-based; conditions: in vivo
Procedure, shortened: (§2)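 Rotarod neurotoxicity in male albino CF-1 mice dosed ip with compound suspended in 0.5% methylcellulose. Animal placed on a 1 inch diameter knurled plastic rod rotating at 6 rpm. Neurotoxicity scored when the animal falls off three times within 1 min. Readout is number of animals toxic/number tested at the stated time after dosing. TD50 with 95% confidence interval from the quantitative study.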

Mus musculus [3] = assay: Anticonvulsant activity in CF1 albino mouse assessed as protection against maximal electroshock-induced seizure at 10 mg/kg, ip after 0.5 hrs; format: functional, organism-based
Procedure, shortened: (§3)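 Male CF-1 mice dosed ip as suspension in 0.5% methylcellulose. Corneal electrodes deliver 60 Hz alternating current, 50 mA for […], after a drop of 0.5% tetracaine HCl in 0.9% NaCl per eye. Protection means abolition of hindlimb tonic extension; scored as protected/tested, or ED50 with 95% confidence interval.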

Mus musculus [4] = assay: Neurotoxicity in CF1 albino mouse at 30 mg/kg, ip after 4 hrs by rotarod test; format: toxicity, organism-based; conditions: in vivo; procedure, shortened: as §2
Mus musculus [5] = assay: Anticonvulsant activity in CF1 albino mouse assessed as protection against maximal electroshock-induced seizure at 100 mg/kg, ip after 4 hrs; format: functional, organism-based; procedure, shortened: as §3
Mus musculus [6] = assay: Anticonvulsant activity in CF1 albino mouse assessed as protection against maximal electroshock-induced seizure at 3 mg/kg, ip after 0.5 hrs; format: functional, organism-based; procedure, shortened: as §3
Mus musculus [7] = assay: Anticonvulsant activity in CF1 albino mouse assessed as protection against subcutaneous pentetrazole-induced seizure at 100 mg/kg, ip after 4 hrs; format: functional, organism-based; procedure, shortened: as §1
Mus musculus [8] = assay: Neurotoxicity in CF1 albino mouse at 30 mg/kg, ip after 0.5 hrs by rotarod test; format: toxicity, organism-based; conditions: in vivo; procedure, shortened: as §2
Mus musculus [9] = assay: Anticonvulsant activity in CF1 albino mouse assessed as protection against maximal electroshock-induced seizure at 30 mg/kg, ip after 0.5 hrs; format: functional, organism-based; procedure, shortened: as §3
Rattus norvegicus [10] = assay: Neurotoxicity in Sprague-Dawley rat at 30 mg/kg, po by rotarod test; format: toxicity, organism-based; conditions: in vivo
Procedure, shortened: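 Oral dosing in male Sprague–Dawley rats, compound as a suspension in 0.5% methylcellulose. Rotarod neurotoxicity on a 1 inch knurled rod turning at 6 rpm, with three falls in 1 min scored as toxic. Reported as toxic/tested.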

Mus musculus [11] = assay: Anticonvulsant activity in CF1 albino mouse assessed as protection against maximal electroshock-induced seizure at 100 mg/kg, ip after 0.5 hrs; format: functional, organism-based; procedure, shortened: as §3
Rattus norvegicus [12] = assay: Anticonvulsant activity in Sprague-Dawley rat assessed as protection against maximal electroshock-induced seizure at 30 mg/kg, po; format: functional
Histamine H3 receptor = Histamine H3 receptor (Homo sapiens, UniProt Q9Y5N1); assay: Displacement of [3H]-Nalpha-methylhistamine from human recombinant histamine H3 receptor expressed in HEK293 cells after 90 mins; format: cell-based
Mus musculus [13] = assay: Anticonvulsant activity in CF1 albino mouse assessed as protection against maximal electroshock-induced seizure at 30 mg/kg, ip after 4 hrs; format: functional, organism-based; procedure, shortened: as §3
Mus musculus [14] = assay: Anticonvulsant activity in CF1 albino mouse assessed as protection against subcutaneous pentetrazole-induced seizure at 100 mg/kg, ip after 0.5 hrs; format: functional, organism-based; procedure, shortened: as §1
Mus musculus [15] = assay: Neurotoxicity in CF1 albino mouse assessed as unable to grasp rotarod, diarrhea and clonic seizure at 100 mg/kg, ip after 0.5 hrs by rotarod test; format: toxicity, organism-based; conditions: in vivo
Procedure, shortened: (§4)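 Rotarod neurotoxicity in male CF-1 mice dosed ip as 0.5% methylcellulose suspension: mouse placed on 1 inch knurled rod rotating at 6 rpm; toxicity when the animal falls off three times within 1 min, with other signs noted. Scored as toxic/tested at 0.5 h and 4 h.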

Mus musculus [16] = assay: Neurotoxicity in CF1 albino mouse at 3 mg/kg, ip after 0.5 hrs by rotarod test; format: toxicity, organism-based; conditions: in vivo; procedure, shortened: as §2
Mus musculus [17] = assay: Anticonvulsant activity in CF1 albino mouse assessed as protection against subcutaneous pentetrazole-induced seizure at 30 mg/kg, ip after 0.5 hrs; format: functional, organism-based; procedure, shortened: as §1
Mus musculus [18] = assay: Neurotoxicity in CF1 albino mouse at 100 mg/kg, ip after 4 hrs by rotarod test; format: toxicity, organism-based; conditions: in vivo; procedure, shortened: as §2
Mus musculus [19] = assay: Neurotoxicity in CF1 albino mouse assessed as death at 300 mg/kg, ip after 0.5 hrs by rotarod test; format: toxicity, organism-based; conditions: in vivo
Procedure, shortened: (§5)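 Male albino CF-1 mice dosed ip with compound suspended in 0.5% methylcellulose, then placed on a 1-inch knurled plastic rod turning at 6 rpm. A fall three times within 1 min counted as neurotoxicity. Observations were made at 0.5 h and 4 h after dosing. Result given as animals showing toxicity per animals tested, with the kind of toxicity recorded.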

Mus musculus [20] = assay: Neurotoxicity in CF1 albino mouse at 10 mg/kg, ip after 0.5 hrs by rotarod test; format: toxicity, organism-based; conditions: in vivo; procedure, shortened: as §4
Mus musculus [21] = assay: Neurotoxicity in CF1 albino mouse assessed as unable to grasp rotarod and death at 100 mg/kg, ip after 0.5 hrs by rotarod test; format: toxicity, organism-based; conditions: in vivo; procedure, shortened: as §5
Mus musculus [22] = assay: Neurotoxicity in CF1 albino mouse assessed as unable to grasp rotarod, death and diarrhea at 300 mg/kg, ip after 0.5 hrs by rotarod test; format: toxicity, organism-based; conditions: in vivo; procedure, shortened: as §5
Mus musculus [23] = assay: Anticonvulsant activity in CF1 albino mouse assessed as protection against maximal electroshock-induced seizure at 300 mg/kg, ip after 0.5 hrs; format: functional, organism-based; procedure, shortened: as §3

Chain of Histamine H3 receptor (Q9Y5N1 whole entry): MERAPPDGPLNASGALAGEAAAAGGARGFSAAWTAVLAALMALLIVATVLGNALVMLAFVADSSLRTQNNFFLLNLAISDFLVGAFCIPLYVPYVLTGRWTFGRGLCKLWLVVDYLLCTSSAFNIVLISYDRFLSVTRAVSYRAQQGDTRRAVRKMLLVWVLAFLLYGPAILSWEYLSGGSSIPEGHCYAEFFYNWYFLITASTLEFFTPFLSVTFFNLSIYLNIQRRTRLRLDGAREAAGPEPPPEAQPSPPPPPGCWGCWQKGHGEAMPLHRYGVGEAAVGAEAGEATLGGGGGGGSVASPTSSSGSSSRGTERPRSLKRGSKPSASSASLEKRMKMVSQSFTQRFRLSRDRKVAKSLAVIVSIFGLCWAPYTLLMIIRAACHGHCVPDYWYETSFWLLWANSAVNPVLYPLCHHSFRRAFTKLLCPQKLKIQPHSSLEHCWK

Row | SMILES | Activity (Mus musculus [1]) | Activity (Mus musculus [2]) | Activity (Mus musculus [4]) | Activity (Mus musculus [5]) | Activity (Mus musculus [7]) | Activity (Mus musculus [8]) | Activity (Mus musculus [9]) | Activity (Mus musculus [11]) | Ki (Histamine H3 receptor) [nM] | Activity (Mus musculus [13]) | Activity (Mus musculus [14]) | Activity (Mus musculus [17]) | Activity (Mus musculus [18]) | also measured
1 | CC1CCN(CCCCCCCOc2ccc(Cl)cc2)CC1.O=C(O)C(=O)O | inactive | Non-toxic | Non-toxic | Active | inactive | Non-toxic | Active | Active | 467 | inactive | inactive | inactive | Non-toxic | Activity (Mus musculus [3]): inactive; Activity (Mus musculus [6]): inactive; Activity (Rattus norvegicus [10]): Non-toxic; Activity (Rattus norvegicus [12]): inactive; Activity (Mus musculus [15]): Toxic; Activity (Mus musculus [16]): Non-toxic; Activity (Mus musculus [19]): Toxic; Activity (Mus musculus [20]): Non-toxic
2 | CC1CCN(CCCCCCCOc2cccc(Cl)c2)CC1.O=C(O)C(=O)O | inactive | Non-toxic | Non-toxic | Active | inactive | Non-toxic | inactive | inactive | 805 | inactive | inactive | inactive | Non-toxic | Activity (Mus musculus [21]): Toxic; Activity (Mus musculus [22]): Toxic; Activity (Mus musculus [23]): Active
